Compound activity: PubChem BioAssay, several laboratories
Compounds with a hit are over-represented: about 2.6% of the library has one in this group of screens.
UCH37 DUB inh: inhibitors of human UCH37 deubiquitinase, primary screen, biochemical, Ub-AMC cleavage, fluorescence | purified proteasome/UCH37 | inhibition, % (concentration not given with the values) | actives 0.33% (n = 330,000) | AID 588478, 2011;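 active means mean inhibition over replicate wells above about 20%, limit read from the data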;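 further: 0% = compound-free wells with enzyme and 100% = wells lacking proteasome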
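Assay system: Proteasome-bound UCH37. Buffer or medium: pH 7.4 Tris-HCl (50 mM) with ovalbumin, ATP-MgCl2, DTT. Incubation: 30 min preincubation with enzyme, 25 min cleavage at room temperature. Measured by: fluorescence, ex 355 nm, em 460 nm. Read-out basis: percent inhibition. Control set: wells without proteasome as full block, compound-free enzyme plus substrate as uninhibited.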
SIRT5 block: SIRT5 desuccinylase inhibitors, primary screen, biochemical, fluorescence imaging, single point, set 5 | NAD-dependent protein deacylase sirtuin-5, mitochondrial (Homo sapiens), Q9NXA8 | Purified SirT5, succinyl-peptide AMC, trypsin-coupled fluorescence | inhibition, % at 15 µM | actives 1.1% (n = 330,000); in the data active means inhibition above about 15%
NSD2 HMT inh: NSD2 histone methyltransferase inhibitors, primary screen, biochemical, AlphaScreen, single concentration, set 2; Histone-lysine N-methyltransferase NSD2 (Homo sapiens), O96028; NSD2 peptide methylation, 120 min; inhibition, % at 12.5 µM; actives 0.54% (n = 310,000); AID 743445, 2014; in the data active means inhibition above about 50%
Target sequence (O96028 whole entry, looked up): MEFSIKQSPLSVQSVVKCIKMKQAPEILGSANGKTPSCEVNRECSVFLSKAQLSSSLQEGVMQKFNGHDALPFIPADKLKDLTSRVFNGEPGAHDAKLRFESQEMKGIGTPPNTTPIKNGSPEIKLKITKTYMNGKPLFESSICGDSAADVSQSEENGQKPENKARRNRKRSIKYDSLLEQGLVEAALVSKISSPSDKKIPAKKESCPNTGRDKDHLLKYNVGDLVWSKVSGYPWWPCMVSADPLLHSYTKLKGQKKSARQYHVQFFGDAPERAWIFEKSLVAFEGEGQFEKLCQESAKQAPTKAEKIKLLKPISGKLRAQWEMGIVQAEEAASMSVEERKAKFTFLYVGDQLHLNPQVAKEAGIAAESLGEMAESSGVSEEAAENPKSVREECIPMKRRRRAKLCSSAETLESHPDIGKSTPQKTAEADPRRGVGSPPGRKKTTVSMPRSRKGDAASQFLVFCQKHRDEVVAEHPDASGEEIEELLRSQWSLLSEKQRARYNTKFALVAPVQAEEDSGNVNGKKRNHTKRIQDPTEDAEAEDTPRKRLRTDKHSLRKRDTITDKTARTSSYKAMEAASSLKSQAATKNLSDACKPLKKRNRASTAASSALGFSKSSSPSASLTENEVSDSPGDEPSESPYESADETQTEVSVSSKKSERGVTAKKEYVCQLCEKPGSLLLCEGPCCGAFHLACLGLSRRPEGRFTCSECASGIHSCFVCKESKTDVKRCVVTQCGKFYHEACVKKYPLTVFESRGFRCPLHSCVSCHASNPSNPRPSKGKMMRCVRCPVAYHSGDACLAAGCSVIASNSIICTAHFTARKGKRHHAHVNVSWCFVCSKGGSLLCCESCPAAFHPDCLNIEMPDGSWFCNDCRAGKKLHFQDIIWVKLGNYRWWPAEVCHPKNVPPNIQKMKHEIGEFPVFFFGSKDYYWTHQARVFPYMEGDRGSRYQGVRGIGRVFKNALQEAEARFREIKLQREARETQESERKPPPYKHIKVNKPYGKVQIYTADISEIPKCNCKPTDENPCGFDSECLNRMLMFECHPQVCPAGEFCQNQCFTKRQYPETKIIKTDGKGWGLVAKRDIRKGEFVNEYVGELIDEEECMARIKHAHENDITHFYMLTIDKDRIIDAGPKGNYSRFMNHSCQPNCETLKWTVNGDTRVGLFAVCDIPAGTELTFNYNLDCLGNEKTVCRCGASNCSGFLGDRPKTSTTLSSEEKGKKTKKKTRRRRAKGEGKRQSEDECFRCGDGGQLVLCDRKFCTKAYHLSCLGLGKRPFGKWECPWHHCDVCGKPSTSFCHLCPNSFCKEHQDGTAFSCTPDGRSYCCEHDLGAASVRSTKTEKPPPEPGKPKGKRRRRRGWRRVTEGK
Casp6 inh: human caspase-6 inhibitors, primary screen, biochemical, VEID-R110 fluorescence, single point, set 2; inhibition, % at 12.5 µM; P55212; purified caspase-6, Z-VEID-R110 cleavage fluorescence; actives 0.53% (n = 350,000); AID 686996, 2013;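 active means mean inhibition across replicates at least about 35%, with every replicate also reaching that limit, limit read from the data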;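 further: 0% = median of neutral control wells and 100% = no fluorescence left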
FGF22 binding: binders of human FGF22 protein, primary screen, FGF22 synaptogenesis inhibitor project, biophysical, thermal shift, single point. Fibroblast growth factor 22 (Homo sapiens), Q9HCT0. recombinant FGF22 thermal shift, SYPRO orange fluorescence; percent of sucrose octasulfate shift, DMSO zero. activity (Tm shift, normalised), % at 9.99 µM. actives 1.5% (n = 340,000). AID 651658, 2012;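 active means mean Tm shift, scaled 0 neutral to 100 positive control, at about 1.3% or above, every replicate too, limit read from the data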
The depositor's hits bear a star; · = no result given.

SMILES | UCH37 DUB inh | SIRT5 block | NSD2 HMT inh | Casp6 inh | FGF22 binding
O=C(CSc1n[nH]c(-c2ccccc2)n1)NCc1cccc(C(=O)O)c1 | -1 | -2 | 1 | 2 | 43*
CCc1nnc(NC(=O)c2oc3ccccc3c2COC(C)C)s1 | -1 | · | -1 | -3 | 43*
O=C(N[C@@H]1CC[C@H](CCNS(=O)(=O)Cc2ccccc2)O[C@H]1CO)c1ccc2c(c1)OCO2 | · | 0 | · | 0 | 0
Cc1ccccc1-c1ccc2c(c1)O[C@H](CN(C)Cc1ccncc1)[C@H](C)CN([C@@H](C)CO)S2(=O)=O | · | 8 | · | 2 | 0
COc1ccc(/C=C/C(=O)c2cc3c(cc2N)OCO3)cc1 | · | -1 | 24 | 7 | 43*
COc1cccc(S(=O)(=O)N(C)C[C@@H]2Oc3cc(C#CCC(C)C)ccc3S(=O)(=O)N([C@H](C)CO)C[C@H]2C)c1 | · | 9 | · | -1 | 1
Cc1noc(C)c1NC(=O)N[C@@H]1CC[C@H](CC(=O)Nc2ccc(-c3ccccc3)cc2)O[C@@H]1CO | · | 3 | · | -6 | 0
O=Cc1ccc(F)c([B-](F)(F)F)c1 | · | · | · | 1 | 43*
CN(CC(=O)NCCc1ccc(S(N)(=O)=O)cc1)c1ccccc1 | -1 | 0 | 1 | 0 | 43*
O=S(=O)(c1ccccc1)N1CC2(C1)[C@H](c1ccccc1)[C@H](CO)N2CCC(F)(F)F | · | 17* | · | -1 | 0
Cc1cc(F)ccc1NC(=O)C1CSC2(C)CCC(=O)N12 (configuration not stated) | 1 | 18* | -1 | 0 | 0
COc1ccc(OCCOC(=O)c2nc3nccc(C)n3n2)cc1 | 5 | -5 | -1 | 0 | 0
CCOC(=O)c1c(NC(=O)COc2ccccc2F)sc2c1CC(C)(C)NC2(C)C | 5 | -4 | · | -2 | 18*
CC(=O)C1=C(O)C(=O)N(CCN(C)C)C1c1ccc(Cl)cc1 (configuration not stated) | 24* | · | 0 | · | ·
O=C(O)CSc1cc(C(=O)c2ccccc2O)cn2c(=O)c3c4c(sc3nc12)CCCC4 | 11 | 37* | -1 | 18 | 0
CN(C)CCNC(C(=O)Nc1cc(Cl)cc(Cl)c1)c1ccccc1 (configuration not stated) | 1 | -2 | 2 | -5 | 43*
O=C(NC1CC1)c1cccc2c1C(=O)c1ccc(N3CCC(N4CCCCC4)CC3)cc1S2(=O)=O | · | 17* | · | -6 | 41
CN(C)C(=O)c1cccc(-c2ccc3n(c2=O)C[C@H]2[C@H](CO)[C@@H](C(=O)NCC(F)(F)F)[C@@H]3N2C)c1 | · | -7 | · | 0 | 0
O=C(/C=C/c1ccco1)N1CCN(S(=O)(=O)c2ccccc2)CC1 | 4 | 5 | -1 | 48* | 0
C[C@@H]1CN([C@H](C)CO)S(=O)(=O)c2ccc(C3=CCCC3)cc2O[C@@H]1CN(C)C(=O)CN(C)C | · | 2 | · | -10 | 0
COc1ccc(C(=O)Nc2ccc(C(F)(F)F)n(C)c2=O)cc1 | 4 | 0 | 14 | -2 | 44*
CC(C)NC(=O)Nc1ccc2c(c1)C(=O)N([C@@H](C)CO)C[C@@H](C)[C@H](CN(C)Cc1ccccc1)O2 | · | -7 | · | 0 | 0
COc1ccc(S(=O)(=O)Nc2ccc3c(c2)C(=O)N([C@@H](C)CO)C[C@@H](C)[C@@H](CN(C)S(=O)(=O)c2ccc(F)cc2)OCCCC[C@H](C)O3)cc1 | · | 16* | · | 3 | -1
CCN1C(=O)CSC1=Nc1nccs1 | 3 | · | · | · | ·
Fc1ccc(/C=C/c2nnc(-c3cccs3)o2)cc1 | -22 | -4 | 51* | -3 | 0
SMILES | UCH37 DUB inh | SIRT5 block | NSD2 HMT inh | Casp6 inh | FGF22 binding
C[C@H](CO)N1C[C@H](C)[C@@H](CN(C)Cc2ccncc2)Oc2ccc(N(C)C)cc2C1=O | · | -2 | · | -3 | -1
Cn1c(=O)c2c(-c3ccccc3)n(-c3ccccc3O)cc2n(C)c1=O | -21 | -2 | 0 | 5 | 0
CCOC(=O)CSc1nc2ccccc2c(=O)n1CC(C)C | 0 | -1 | -1 | 4 | 43*
O=C(Nc1ccccc1)N1CC(=O)N2[C@@H](CO)[C@@H](c3ccc(C#CC4CCCC4)cc3)[C@@H]2C1 | · | 4 | · | 1 | ·
CC(C)NC(=O)Nc1ccc2c(c1)C(=O)N([C@H](C)CO)C[C@H](C)[C@H](CN(C)Cc1ccccc1)OCCCC[C@H](C)O2 | · | 1 | · | -3 | 0
CN(C)CC(=O)Nc1ccc(S(N)(=O)=O)cc1 | 4 | · | -4 | · | ·
C[C@@H]1CCCCO[C@@H](CN(C)C(=O)c2ccccc2)[C@@H](C)CN([C@H](C)CO)C(=O)c2cc(NC(=O)c3ccccc3)ccc2O1 | · | 0 | · | 1 | 1
C[C@H](NC(=O)C[C@H]1CC[C@@H](NC(=O)C2CCC2)[C@@H](CO)O1)c1ccccc1 | · | 1 | · | 9 | 1
CC(=Cc1ccccc1)C=C1SC(=S)N(CCCC(=O)Nc2ccc(C(=O)O)cc2)C1=O | · | 27* | · | 41* | 0
CCCN(C)C[C@H]1Oc2cc(C#CCC3CCCC3)ccc2S(=O)(=O)N([C@H](C)CO)C[C@@H]1C | · | 19* | · | -3 | 0
CN1CCCN(C(=O)/C=C/c2ccc(Cl)cc2Cl)CC1 | 5 | · | 11 | -66 | 44*
Cc1ccc(Oc2ncccc2C=NOCc2ccc(Cl)c(Cl)c2)cc1 | -3 | · | · | · | ·
O=C(c1ccccc1)N1CCN(C(=O)c2cc3ccccc3o2)CC1 | 27* | · | -3 | · | ·
Cc1ccc(OCc2ccc(Br)cc2)c([N+](=O)[O-])n1 | 0 | -7 | -7 | 0 | 45*
COc1ccc(S(=O)(=O)N2CCC(C(=O)NCc3ccccc3)CC2)cc1OC | 0 | -5 | -6 | 1 | 43*
CC(=O)N1CCN(Cc2nc(-c3cccc(Cl)c3)no2)CC1 | 1 | 3 | -5 | 1 | 43*
COc1ccc(NC(=O)C2(C)Cc3c(-c4ccc(C(N)=O)cc4)ccnc3O2)cc1OC (configuration not stated) | · | 18* | 3 | 0 | 0
O=C1CNC[C@@H]2[C@H](c3ccc(C4=CCCC4)cc3)[C@H](CO)N12 | · | 6 | · | 2 | ·
CC(=O)c1cccc(N2C(=O)Nc3ccccc3N2O)c1 | 3 | -3 | 0 | 0 | 43*
